Screens from PubChem.
A selection: hits, their analogues and other compounds. The true share with any hit is near 2.3%.
TDP2 inh = TDP2 (human) inhibition, absorbance primary screen. 370,000 compounds, 0.34% hits. O95551. AID 720702. inhibition, % at 12.8 µM. recombinant TDP2, T5PNP hydrolysis, p-nitrophenol absorbance 415 nm;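 active = inhibition above the mean of all tested compounds plus 3 SD, set per campaign, cut at about 25% in these data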;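 note: 0% = DMSO with enzyme and 100% = buffer with substrate but no TDP2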
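System – recombinant human TDP2 · Amount – 120 nM TDP2 per well · Buffer or medium – Mg2+-containing Tris-HCl buffer, pH 7.5 · Reagent – T5PNP substrate, 5 mM · Dosing – 12.8 µM single point, 1% DMSO · Incubation – 2 h at 37 °C · Measured by – epi absorbance · Read-out basis – percent inhibition · Benchmarks – high control without enzyme, low control DMSO plus TDP2 · Repeats – singlicate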
Apaf-1 inh = inhibitors of human Apaf-1 apoptosome. inhibition, % at 20 µM. reconstituted apoptosome caspase-3 activity, DEVD-Rh110 fluorescence. 330,000 compounds, 0.71% hits. O14727; active = inhibition of at least 40% at 20 µM;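 note: plate controls were DMSO wells for no effect and DEVD-CHO caspase inhibitor wells for full effect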
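Assay system: Apoptosome proteins | Medium: pH 7.5 Hepes buffer with CHAPS, BSA, DTT | Also added: Cytochrome c and DEVD-Rh110 substrate | Times: 30 min plus 50 min, RT | Detection: Rhodamine 110 fluorescence at Ex 480/Em 540 nm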
PAFAH1B3 FP inh = inhibitors of human PAFAH1B3. AID 492972. recombinant PAFAH1B3, FP-rhodamine probe, fluorescence polarization. inhibition, % at 3.39 µM. Q15102. 340,000 compounds, 0.28% hits;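 active = inhibition above the screen-wide average of all tested compounds plus 3 SD, cut at about 25% in these data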;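 note: 0% = enzyme with DMSO only and 100% = wells lacking PAFAH1B3 protein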
PAFAH1B2 inh = blocks human PAF acetylhydrolase 1b catalytic subunit 2; inhibition, % at 3.39 µM; recombinant PAFAH1B2, FP-rhodamine activity probe, fluorescence polarization; P68402; 340,000 compounds, 1.2% hits;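 active = inhibition above the mean of all tested compounds plus 3 SD, cut at about 24% in these data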;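 note: 0% = enzyme with DMSO and 100% = wells lacking PAFAH1B2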
PAFAH2 FP inh = inhibitors of human PAFAH2; Q99487; recombinant PAFAH2, FP-rhodamine activity probe, fluorescence polarization; inhibition, % at 3.39 µM; 340,000 compounds, 0.99% hits; AID 492956;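 active = inhibition above the mean over all tested compounds plus 3 SD, cut at about 30% in these data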;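 note: inhibitors block probe labeling of enzyme so polarization drops; 0% = enzyme with DMSO and 100% = wells lacking PAFAH2 protein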
* = called active by the depositor; · = no result given.

SMILES | TDP2 inh | Apaf-1 inh | PAFAH1B3 FP inh | PAFAH1B2 inh | PAFAH2 FP inh
Cc1[nH]c2ccccc2c1CC(=O)Nc1ccc(Nc2cccnc2)c(-c2ccc(Cl)c(Cl)c2)c1 | -1.8 | · | · | · | ·
O=C(Nc1ccccc1)c1ccc2nc(-c3ccco3)c(-c3ccco3)nc2c1 | 2.8 | 60.0* | 20.8 | 12.9 | 27.0
Cc1ccc(S(=O)(=O)N2[C@@H](c3ccc(C(C)C)cc3)C(C(=O)O)=C[C@H]2C(C)(C)C)cc1 | 2.7 | 2.4 | -2.7 | 27.7* | 4.5
O=C(NNC(=S)NC(=O)C12CC3CC(CC(C3)C1)C2)c1ccncc1 | 2.4 | -12.8 | 2.5 | 45.4* | 11.7
C=CCn1c(N)c(C(=O)OC(C)(C)C)c2nc3ccccc3nc21 | 7.2 | 67.3* | 9.4 | 1.4 | 1.2
Cc1ccc([C@H]2C(C(=O)O)=C[C@@H](C(C)(C)C)N2S(=O)(=O)c2ccc(C)cc2)cc1 | -1.2 | -6.9 | 0.8 | 24.2* | 4.8
O=C(NCc1ccc(F)cc1)C1CCN(S(=O)(=O)c2ccc(Br)s2)CC1 | -14.2 | 10.2 | 2.1 | 25.3* | -10.8
O=C(COC(=O)c1cc(-c2cccs2)nn1-c1ccccc1)Nc1ccc(F)c([N+](=O)[O-])c1 | 0.0 | 8.7 | -15.5 | -6.4 | 36.0*
O=C(CSCc1ccc(Cl)cc1)Nc1nccs1 | -0.1 | -7.3 | 8.3 | 27.7* | 8.9
O=C(N/N=C/c1cc([N+](=O)[O-])ccc1O)Nc1ccccc1 | -5.2 | 12.8 | 3.3 | 31.6* | 3.2
COc1ccc2c3c([nH]c2c1)[C@]1(CCNC=O)Nc2ccccc2C1=NCC3 | 4.2 | · | · | · | ·
NS(=O)(=O)c1ccc(NC(=O)C2(c3ccccc3)CCCC2)cc1 | -3.7 | -4.4 | 9.5 | 27.4* | 0.1
COc1ccccc1CC(=O)O/N=C(\N)Cc1cccc2ccccc12 | 2.9 | 10.2 | -4.0 | 2.6 | 34.5*
COc1ccc(OC)c(C2CC(=O)N3CN(c4ccccc4)CSC3=C2C#N)c1 (stereo not drawn) | -2.2 | 14.2 | 2.3 | -0.3 | 3.8
Cc1nc(NS(=O)(=O)c2ccccc2)sc1C(=O)NNS(=O)(=O)c1ccccc1 | -0.2 | 0.5 | 5.3 | 18.3 | 1.3
O=C(O)CCCCCCCCCCCc1ccccc1 | 7.2 | 2.2 | 9.8 | 54.7* | 16.3
O=C(Oc1oc(-c2ccco2)nc1C=Nc1ccc(Cl)cc1)c1ccco1 | 1.9 | 1.3 | 11.2 | 8.5 | 48.3*
COc1ccc(Nc2ccc(Nc3ccc(OC)cc3)nn2)cc1 | -4.4 | 5.9 | 4.4 | 1.4 | 2.1
COC(=O)C[C@H]1CC[C@@H]2[C@@H](COc3ccc(NC(=O)Nc4ccccc4OC)cc3C(=O)N2C)O1 | 16.4 | · | · | · | ·
CN(CC(=O)Nc1ccc(Cl)c(Cl)c1)C(=O)C12CC3CC(CC(C3)C1)C2 | -3.9 | -86.3 | 6.2 | 26.3* | -10.2
O=[N+]([O-])c1ccc(O)c(/C=N/Nc2nc3ccccc3[nH]2)c1 | -3.0 | -6.8 | 16.2 | 35.3* | -0.5
CC1(C(=O)NC(=S)NNC(=O)c2ccncc2)CCCCC1 | -4.3 | -4.8 | 0.0 | 16.7 | -6.2
S=c1[nH]nc(Cc2ccccc2)n1-c1cccc2ccccc12 | 7.2 | -10.1 | -6.3 | 28.0* | 1.9
C1=CC2c3ccccc3NC(c3ccncc3)C2C1 (stereo not drawn) | 12.4 | 49.4* | 8.0 | 5.7 | 6.1
COCCCNC(=O)c1c(N)n(/N=C/c2cccs2)c2nc3ccccc3nc12 | 7.7 | 11.6 | -1.0 | -0.6 | -7.2
SMILES | TDP2 inh | Apaf-1 inh | PAFAH1B3 FP inh | PAFAH1B2 inh | PAFAH2 FP inh
O=c1[nH][nH]c2c([N+](=O)[O-])ccc(F)c12 | 2.4 | · | · | · | ·
CCCc1cc(=O)oc2c3c(cc(OCC(=O)N4CCC[C@H]4C(=O)O)c12)OC(C)(C)CC3 | 9.9 | 6.4 | 4.6 | 1.4 | 41.8*
O=C(N/N=C/c1cc([N+](=O)[O-])ccc1O)NC12CC3CC(CC(C3)C1)C2 | -6.8 | 16.8 | 10.4 | 87.9* | 22.8
O=C(COC(=O)CCC(=O)c1cccs1)Nc1cccc(S(=O)(=O)N2CCOCC2)c1 | -8.0 | -1.9 | 7.7 | 3.2 | -3.8
COc1ccccc1OC(=O)Cc1cccc2ccccc12 | · | 9.5 | 9.5 | 3.6 | -1.8
Cc1ccc(CNC(=O)c2ccc3c(=O)c(O)c(-c4ccc(C)cc4)[nH]c3c2)cc1 | -2.6 | -11.1 | 11.5 | 7.7 | -21.6
Cc1ccc(C(=O)NCC(=O)OCN2C(=O)c3ccccc3C2=O)cc1C | -12.8 | -2.0 | -5.9 | -2.1 | -4.7
O=C1c2cccc3c(O)ccc(c23)C(=O)N1c1ccc(Cl)cc1 | -4.3 | 8.0 | 26.8* | 16.7 | 41.9*
CCCCCN=C(N)N/N=C/c1c[nH]c2ccc(OC)cc12 | -14.1 | 78.2* | 12.8 | 1.5 | 9.6
Cc1nn(-c2ccccc2)c2c1CC(=O)Nc1ccccc1-2 | -13.3 | · | 14.6 | 31.1* | -3.6
CCc1cc(=O)oc2c3c(cc(OCC(=O)NCCN4CCOCC4)c12)OC(C)(C)CC3 | -14.2 | -6.8 | 17.5 | 6.1 | 43.0*
CCC1CCc2sc(C(=O)NCC(c3ccc(OC)cc3)N3CCCC3)cc2C1 (stereo not drawn) | 1.1 | 45.8* | 4.8 | -1.4 | -1.1
O=C(NC1CCCCN(Cc2ccc(Cl)cc2)C1=O)c1ccc2ccccc2c1 (stereo not drawn) | -2.3 | · | · | · | ·
COC(=O)C1=C(C)N(Cc2ccccc2C(F)(F)F)C(=NCc2ccc3c(c2)OCO3)NC1c1ccccc1C(F)(F)F (stereo not drawn) | -19.7 | · | · | · | ·
CCOC(=O)[C@]12CCCCC/C=C\1N(Cc1ccc(OC)cc1)C(=O)[C@H]2CC(=O)NCC1CCCCC1 | -7.3 | · | · | · | ·
O=C(O)CC1c2ccccc2CCN1S(=O)(=O)c1ccc(F)cc1 (stereo not drawn) | -5.3 | -5.7 | 1.3 | 31.2* | -6.2
Cc1ccc(NC(=O)C2(c3ccc([N+](=O)[O-])cc3)CCCC2)cc1 | -7.9 | 11.4 | 7.5 | 25.0* | 10.1
Cc1nn(C)c(C(=O)Nc2ccn(C34CC5CC(CC(C5)C3)C4)n2)c1[N+](=O)[O-] | 0.7 | 24.2 | 5.1 | 10.6 | 1.4
COC(=O)C1=C(C)N(Cc2ccccc2C(F)(F)F)C(=NCc2ccc(C(F)(F)F)cc2)NC1c1ccc(C(F)(F)F)cc1 (stereo not drawn) | -2.5 | · | · | · | ·
CCCCCCC(=O)n1ccc2ccc(-c3ccc4ccn(Cc5ccc(OC)cc5)c4c3)cc21 | 9.4 | · | · | · | ·
O=C(COCc1ccccc1)N1CC[C@H]2[C@H](CCCN2Cc2ccc(F)cc2)C1 | 6.0 | · | · | · | ·
Cc1ccc([C@@H]2CC=C(C(=O)O)CN2S(=O)(=O)c2ccc(C)cc2)cc1 | 6.9 | -1.0 | 13.9 | 28.6* | -3.0
COCCNC(=O)C1CC2Cn3c(nc4cc5ccccc5cc43)C2N1C (stereo not drawn) | 14.6 | -1.7 | 9.0 | -3.4 | 7.0
O=C(CSc1nccn1-c1ccc(Cl)cc1)N1CCCc2ccccc21 | -4.4 | 10.0 | -4.5 | 25.4* | -2.4
Cc1ccc(S(=O)(=O)N(C)C)cc1NC(=O)COC(=O)C1=COCCO1 | -8.9 | -6.7 | 3.7 | 0.9 | 27.1
